From ChEMBL document CHEMBL1649277, “Inhibition of herpesvirus replication by 5-substituted 4'-thiopyrimidine nucleosides” (Antimicrob Agents Chemother, 2009)

Experiments:
Human alphaherpesvirus 2 [1] = experiment: Antiviral activity against HSV2 MS infected in HFF after 3 days by plaque reduction assay; type: functional, organism-based; conditions: Human alphaherpesvirus 2, MS, 72 h
Procedure, shortened: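 Confluent primary HFF monolayers (passage <10), triplicate wells, virus dosed at 20–30 plaques/well. Adsorption was 1 h with rocking every 15 min. Six serial dilutions, top 100 μM, were made in MEM with 2% FBS plus pooled human immunoglobulin. After 3 days, wells were stained with 0.1% crystal violet in 20% methanol and plaques counted microscopically. EC50 was interpolated.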

Human alphaherpesvirus 2 [2] = experiment: Antiviral activity against 4'-thioIDU-resistant HSV2 infected in HFF after 3 days by plaque reduction assay; type: functional, organism-based; conditions: Human alphaherpesvirus 2, 72 h
Procedure, shortened: (§1)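 Confluent HFF monolayers (passage <10) were infected in triplicate wells at 20–30 plaques per well, with 1 h adsorption and rocking every 15 min. Six serial dilutions (top 100 μM) were made in MEM with 2% FBS and pooled human immunoglobulin. Cells were incubated 3 days and stained with crystal violet. Plaques were counted, and EC50 was interpolated from plaque reduction.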

Human alphaherpesvirus 2 [3] = experiment: Selectivity ratio of EC50 for 4'-thioIDU-resistant HSV2 infected in HFF to EC50 for HSV2 MS infected in HFF; type: functional
Human alphaherpesvirus 2 [4] = experiment: Antiviral activity against HSV2 harboring frameshift mutation in TK infected in HFF after 3 days by plaque reduction assay; type: functional, organism-based; conditions: Human alphaherpesvirus 2, 72 h; procedure, shortened: as §1
[5] = Selectivity index, ratio of CC50 for HFF to EC50 for HSV2 MS infected in HFF
[6] = Cytotoxicity against HFF after 3 days by MTS assay; type: cell-based; conditions: human, HFF cells
HFF = experiment: Antiproliferative activity against HFF after 3 days by Coulter counting analysis; type: cell-based; conditions: Homo sapiens, 72 h
Procedure, shortened: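 HFF seeded at 2.5 × 10^4 cells/well and allowed 24 h before compound dilutions in growth medium were added. Cells were incubated 72 h at 37°C, detached with trypsin-EDTA, and viable cells counted with a Coulter Counter in triplicate wells. The mean cell number gave the concentration reducing cell number by 50%.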

Human alphaherpesvirus 1 [7] = experiment: Antiviral activity against HSV1 E377 infected in HFF assessed as decrease in viral DNA accumulation after 3 days; type: functional, organism-based; conditions: Human alphaherpesvirus 1, E377, 72 h
Human alphaherpesvirus 2 [8] = experiment: Antiviral activity against HSV2 MS infected in HFF assessed as decrease in viral DNA accumulation after 3 days; type: functional, organism-based; conditions: Human alphaherpesvirus 2, MS, 72 h
Human betaherpesvirus 5 [9] = experiment: Antiviral activity against human cytomegalovirus AD169 infected in HFF assessed as decrease in viral DNA accumulation after 8 to 10 days; type: functional, organism-based; conditions: Human betaherpesvirus 5, AD169
Human alphaherpesvirus 3 = experiment: Antiviral activity against VZV Ellan infected in HFF assessed as decrease in viral DNA accumulation after 8 to 10 days; type: functional, organism-based; conditions: Human alphaherpesvirus 3, Ellan
Human gammaherpesvirus 4 = experiment: Antiviral activity against Epstein-Barr virus infected in human Akata cells assessed as decrease in viral DNA accumulation after 72 hrs; type: functional, organism-based; conditions: human gammaherpesvirus 4, Akata
Procedure, shortened: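 Latent Akata cells in RPMI 1640 with 10% FBS were induced to productive infection with 50 μg/ml goat anti-human IgG, 4 × 10^4 cells per well, with compound at 100–0.032 μM. After 72 h, NaOH/NaCl denaturation was followed by nylon membrane blotting. Viral DNA was quantified by digoxigenin-labeled probe hybridization and anti-hapten antibody detection.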

[10] = Antiviral activity against Human herpesvirus 6 GS infected in human HSB2 cells assessed as decrease in viral DNA accumulation after 7 days; type: functional, cell-based, Human herpesvirus 6 (strain GS); conditions: Human betaherpesvirus 6A, HSB2, 168 h
Procedure, shortened: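 HSB-2 cells (2 × 10^4/well) in RPMI 1640 with 10% FBS were infected with HHV-6A strain GS, with compound dilutions in triplicate wells, at 37°C for 7 days. Total DNA was denatured and immobilized on nylon. Viral DNA accumulation was measured by digoxigenin-labeled DNA probe hybridization and anti-hapten antibody detection.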

Human gammaherpesvirus 8 = experiment: Antiviral activity against Human herpesvirus 8 infected in human BCBL1 cells assessed as decrease in viral DNA accumulation after 7 days; type: functional, organism-based; conditions: Human gammaherpesvirus 8, BCBL1, 168 h
Procedure, shortened: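 BCBL1 cells in RPMI 1640 with 10% FBS were induced to lytic replication with phorbol 12-myristate 13-acetate (100 ng/ml final). Compound was tested in triplicate wells up to 100 μM for 7 days at 37°C. Total DNA was purified and viral DNA quantified by TaqMan qPCR. EC50 is the concentration giving 50% reduction of DNA accumulation.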

Human alphaherpesvirus 1 [11] = experiment: Antiviral activity against HSV1 E377 infected in HFF after 3 days by plaque reduction assay; type: functional, organism-based; conditions: Human alphaherpesvirus 1, E377, 72 h; procedure, shortened: as §1
Human alphaherpesvirus 1 [12] = experiment: Antiviral activity against HSV1 DM2.1 harboring frameshift mutation in TK infected in HFF after 3 days by plaque reduction assay; type: functional, organism-based; conditions: Human alphaherpesvirus 1, DM2.1, 72 h; procedure, shortened: as §1
Human alphaherpesvirus 1 [13] = experiment: Antiviral activity against HSV1 PAA5 harboring polymerase R842S mutant gene infected in HFF after 3 days by plaque reduction assay; type: functional, organism-based; conditions: Human alphaherpesvirus 1, PAA5, 72 h; procedure, shortened: as §1
Human alphaherpesvirus 1 [14] = experiment: Antiviral activity against HSV1 SC16-S1 harboring TK A265T/C336Y mutant gene infected in HFF after 3 days by plaque reduction assay; type: functional, organism-based; conditions: Human alphaherpesvirus 1, SC16-S1, 72 h; procedure, shortened: as §1
Human alphaherpesvirus 1 [15] = experiment: Antiviral activity against HSV1 B-2006 harboring frameshift mutation at Q185 in TK infected in HFF after 3 days by plaque reduction assay; type: functional, organism-based; conditions: Human alphaherpesvirus 1, B-2006, 72 h; procedure, shortened: as §1
Human alphaherpesvirus 2 [16] = experiment: Antiviral activity against HSV2 AG-3 harboring TK Q105P mutant gene infected in HFF after 3 days by plaque reduction assay; type: functional, organism-based; conditions: Human alphaherpesvirus 2, AG-3, 72 h; procedure, shortened: as §1
Human alphaherpesvirus 2 [17] = experiment: Antiviral activity against HSV2 12247 harboring TK C337Y mutant gene infected in HFF after 3 days by plaque reduction assay; type: functional, organism-based; conditions: Human alphaherpesvirus 2, 12247, 72 h; procedure, shortened: as §1
Human alphaherpesvirus 2 [18] = experiment: Antiviral activity against HSV2 13077 harboring TK R223H mutant gene infected in HFF after 3 days by plaque reduction assay; type: functional, organism-based; conditions: Human alphaherpesvirus 2, 13077, 72 h; procedure, shortened: as §1
Human alphaherpesvirus 2 [19] = experiment: Antiviral activity against HSV2 11680 harboring TK R223H mutant gene infected in HFF after 3 days by plaque reduction assay; type: functional, organism-based; conditions: Human alphaherpesvirus 2, 11680, 72 h; procedure, shortened: as §1
Human betaherpesvirus 5 [20] = experiment: Antiviral activity against human cytomegalovirus AD169 infected in HFF after 8 to 10 days by plaque reduction assay; type: functional, organism-based; conditions: Human betaherpesvirus 5, AD169
Procedure, shortened: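 Plaque reduction on confluent HFF monolayers in triplicate wells: 1 h adsorption, then six serial compound dilutions (top 100 μM) in MEM with 2% FBS, no immunoglobulin. Incubation was 8 days for HCMV and 10 days for VZV. Plaques were stained with 0.017% neutral red in PBS and counted microscopically. EC50 was interpolated at 50% plaque reduction.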

Human betaherpesvirus 5 [21] = experiment: Antiviral activity against human cytomegalovirus RC314 harboring UL97 K355M mutant gene infected in HFF after 8 to 10 days by plaque reduction assay; type: functional, organism-based; conditions: Human betaherpesvirus 5, RC314
Procedure, shortened: (§2)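 Plaque reduction in confluent HFF with six serial dilutions (top 100 μM) and no immunoglobulin added. Virus was adsorbed 1 h on triplicate wells. Cells were incubated 8 days, stained with 0.017% neutral red in PBS, and plaques counted. EC50 is the concentration reducing plaque number by 50%.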

Human betaherpesvirus 5 [22] = experiment: Antiviral activity against human cytomegalovirus C8914-6 harboring UL97 I244V, L595F and UL54 L501F mutant gene infected in HFF after 8 to 10 days by plaque reduction assay; type: functional, organism-based; conditions: Human betaherpesvirus 5, C8914-6; procedure, shortened: as §2
Human betaherpesvirus 5 [23] = experiment: Antiviral activity against human cytomegalovirus 759D100 harboring deletion mutation in UL97 gene and UL54 A987G mutant gene infected in HFF after 8 to 10 days by plaque reduction assay; type: functional, organism-based; conditions: Human betaherpesvirus 5, 759D100; procedure, shortened: as §2
Human betaherpesvirus 5 [24] = experiment: Antiviral activity against human cytomegalovirus 1117 harboring UL54 K513N mutant gene infected in HFF after 8 to 10 days by plaque reduction assay; type: functional, organism-based; conditions: Human betaherpesvirus 5, 1117; procedure, shortened: as §2
Human betaherpesvirus 5 [25] = experiment: Antiviral activity against human cytomegalovirus VR4955 harboring UL54 T700A mutant gene infected in HFF after 8 to 10 days by plaque reduction assay; type: functional, organism-based; conditions: Human betaherpesvirus 5, VR4955; procedure, shortened: as §2
Human betaherpesvirus 5 [26] = experiment: Antiviral activity against human cytomegalovirus PFAB300 harboring UL54 L724V mutant gene infected in HFF after 8 to 10 days by plaque reduction assay; type: functional, organism-based; conditions: Human betaherpesvirus 5, PFAB300; procedure, shortened: as §2

EC50 (Human alphaherpesvirus 2 [1]) [µM]	Compound	EC50 (Human alphaherpesvirus 2 [2]) [µM]	Ratio EC50 (Human alphaherpesvirus 2 [3])	EC50 (Human alphaherpesvirus 2 [4]) [µM]	Ratio CC50/EC50 [5]	CC50 at 72 h [6] [µM]	IC50 (HFF) [µM]	also measured
0.2	Cc1cn([C@H]2C[C@H](O)[C@@H](CO)S2)c(=O)[nH]c1=O [4'-THIOTHYMIDINE]				> 500	> 100	< 0.03	
0.9	Nc1ccn([C@@H]2S[C@H](CO)[C@@H](O)[C@@H]2O)c(=O)n1 [THIARABINE]				> 110	> 100		
15	Nc1nc(=O)n([C@H]2C[C@H](O)[C@@H](CO)S2)cc1Br				> 6.7	> 100	> 100	
	Nc1nc2c(ncn2COC(CO)CO)c(=O)[nH]1 [GANCICLOVIR]							EC50 (Human betaherpesvirus 5 [20]): 3.3 µM; EC50 (Human betaherpesvirus 5 [21]): 44 µM; EC50 (Human betaherpesvirus 5 [22]): 53 µM; EC50 (Human betaherpesvirus 5 [23]): 230 µM; EC50 (Human betaherpesvirus 5 [24]): 15 µM; EC50 (Human betaherpesvirus 5 [25]): 7.2 µM; EC50 (Human betaherpesvirus 5 [26]): 9.8 µM
0.3	O=c1[nH]c(=O)n([C@H]2C[C@H](O)[C@@H](CO)S2)cc1C(F)(F)F				> 330	> 100	0.1	
4.8	O=c1[nH]c(=O)n([C@H]2C[C@H](O)[C@@H](CO)S2)cc1Br				> 21	> 100		

Compound	EC50 (Human alphaherpesvirus 2 [1]) [µM]	EC50 (Human alphaherpesvirus 2 [2]) [µM]	Ratio EC50 (Human alphaherpesvirus 2 [3])	EC50 (Human alphaherpesvirus 2 [4]) [µM]	Ratio CC50/EC50 [5]	CC50 at 72 h [6] [µM]	IC50 (HFF) [µM]	also measured
O=c1[nH]c(=O)n([C@H]2C[C@H](O)[C@@H](CO)O2)cc1I [IDOXURIDINE]	2.4	> 100	42	78				
Nc1ccn(C[C@@H](CO)OCP(=O)(O)O)c(=O)n1.O.O [CIDOFOVIR]	9.5	4.7	1.3	1.2		> 100		EC50 (Human alphaherpesvirus 1 [7]): 5.5 µM; EC50 (Human alphaherpesvirus 2 [8]): 5.1 µM; EC50 (Human betaherpesvirus 5 [9]): 0.4 µM; EC50 (Human alphaherpesvirus 3): 0.5 µM; EC50 (Human gammaherpesvirus 4): 0.48 µM; EC50 [10]: 2.7 µM; EC50 (Human gammaherpesvirus 8): 0.064 µM
O=C(O)P(=O)(O)O [FOSCARNET]	670	403	0.66	389				
Nc1nc2c(ncn2COCCO)c(=O)[nH]1 [ACYCLOVIR]	3	> 440	>100	> 100		> 444	> 444	EC50 (Human alphaherpesvirus 1 [11]): 0.08 µM; EC50 (Human alphaherpesvirus 1 [12]): 12 µM; EC50 (Human alphaherpesvirus 1 [13]): 0.011 µM; EC50 (Human alphaherpesvirus 1 [14]): 0.6 µM; EC50 (Human alphaherpesvirus 1 [15]): 4.4 µM; EC50 (Human alphaherpesvirus 2 [16]): 4.7 µM; EC50 (Human alphaherpesvirus 2 [17]): 9.6 µM; EC50 (Human alphaherpesvirus 2 [18]): 4.9 µM; EC50 (Human alphaherpesvirus 2 [19]): 6.6 µM
